MrgX1 antagonist – antagonists of human MrgX1 receptor, primary screen, HEK293 cells, Fluo-4 calcium flux | Mas-related G-protein coupled receptor member X1 (Homo sapiens), Q96LB2 | BAM8-22 antagonism; stronger effect = lower value | B-score at 10 µM | 310,000 tested, 1.3% active;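 active = calcium-response B-score plate-corrected more than 3 library SD below zero, starting fluorescence within 5 deviations, no agonist response on first addition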;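 also: peak minus trough fluorescence over baseline after final BAM8-22 challenge near maximal dose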
RGS4 pot – RGS4 potentiators or activators, primary screen, cell-based, HEK293 M3R inducible RGS4, calcium flux; carbachol calcium flux Fluo4; stronger effect = lower value; B-score at 10 µM; 310,000 tested, 0.92% active; AID 463111, 2010;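 active = B-score of the integrated calcium signal more than 4 SD below the library mean, with starting fluorescence not abnormally high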;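 also: negative B-score means reduced calcium response which marks RGS4 activation or potentiation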
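Material: M3R-expressing HEK293 line, RGS4 induced by doxycycline | Schedule: Overnight RGS4 induction, 30 min dye load 37 °C, 20 min compound RT | Measured by: Fluo4 fluorescence kinetic imaging of calcium | Read-out: Integrated calcium ratio converted to B score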
MrgX1 PAM – positive allosteric modulators of MrgX1, primary screen, HEK293 cells, Fluo-4 calcium flux. FDSS; stronger effect = higher value. B-score at 10 µM. 310,000 tested, 0.63% active;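 active = plate-corrected calcium response at least 3 library SD above typical, normal starting fluorescence, not activating the receptor alone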;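 also: compound read alongside a low EC10 to EC30 dose of BAM8-22 agonist; peak minus trough fluorescence over baseline measured at the second addition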
RGS4 block – RGS4 inhibitors, primary screen, cell-based, HEK293 M3R inducible RGS4, calcium flux. Fluo-4 calcium flux; stronger effect = higher value; triggered by carbachol at its EC20. B-score at 10 µM. 310,000 tested, 0.45% active;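 active = B-score, a plate-corrected calcium signal, over three deviations above library mean, with baseline fluorescence within five deviations of library mean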;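 also: RGS4 expression induced by doxycycline in cells with stable M3 receptor; B-score is computed from the integrated fluorescence ratio over baseline after carbachol; higher B-score means a larger calcium signal and so more RGS4 inhibition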
Target sequence (P49798 whole entry, looked up): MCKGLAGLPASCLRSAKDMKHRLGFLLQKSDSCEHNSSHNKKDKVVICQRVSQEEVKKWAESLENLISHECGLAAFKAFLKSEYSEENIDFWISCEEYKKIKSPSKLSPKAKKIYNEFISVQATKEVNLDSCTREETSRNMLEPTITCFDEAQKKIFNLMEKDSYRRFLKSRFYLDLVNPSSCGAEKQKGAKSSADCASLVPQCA
PHOSPHO1 inh – PubChem AID 1565; Phosphoethanolamine/phosphocholine phosphatase (Homo sapiens), Q8TCT1; recombinant PHOSPHO1, absorbance phosphatase assay; inhibition, % at 13.3 µM; 290,000 tested, 1.1% active; in the data active = inhibition above about 60%
Target sequence (Q8TCT1 whole entry, looked up): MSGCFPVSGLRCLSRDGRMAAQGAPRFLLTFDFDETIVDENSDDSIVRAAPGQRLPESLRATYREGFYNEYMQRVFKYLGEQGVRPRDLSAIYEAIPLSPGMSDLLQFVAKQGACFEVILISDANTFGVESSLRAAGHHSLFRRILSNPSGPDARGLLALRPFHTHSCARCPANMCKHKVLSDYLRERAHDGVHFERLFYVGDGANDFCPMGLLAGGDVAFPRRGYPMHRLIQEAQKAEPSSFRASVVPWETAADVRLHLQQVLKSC
MrgX1 agonist – agonists of human MrgX1 receptor, primary screen, HEK293 cells, Fluo-4 calcium flux | Fluo-4 calcium fluorescence, agonist mode; stronger effect = higher value | B-score at 10 µM | 310,000 tested, 0.44% active | AID 588627, 2011;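 active = calcium response B-score plate-corrected fluorescence ratio at least 3 library SD, with starting fluorescence B-score inside 5 SD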
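Material: MrgX1-expressing HEK293 cells; input: 15,000 cells per well; doses: test compound given as first of three sequential additions; schedule: overnight plating before 1 h dye loading; technique: Fluo-4 NW calcium-flux fluorescence, kinetic read; evaluation: baseline-normalised fluorescence change ratio, B-scored; control set: plate-wise positive and negative controls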
MrgX1 allo conf – MrgX1 positive allosteric modulators, duplicate retest, confirmation, HEK293 cells, Fluo-4 calcium flux | shares compounds with MrgX1 PAM | 1,200 tested, 13% active | activation (ratio percentage), % at 10 µM | AID 602413, 2012 | Fluo-4 calcium fluorescence, FDSS;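 active = ratio at least 3 SD above the weak peptide control, stable starting fluorescence, no direct agonism earlier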;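 also: compound followed by low BAM8-22 agonist challenge near EC20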
HEK293 Ca flux – nonspecific calcium signal in parental HEK293, confirmation, counter-screen for MrgX1 antagonist project, parental HEK293 cells, Fluo-4 calcium flux. shares compounds with MrgX1 antagonist. Fluo-4 calcium fluorescence, FDSS. fluorescence ratio F(max-min)/F0 at 10 µM. 4,000 tested, 2% active. AID 624111, 2012;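 active = duplicate-averaged calcium fluorescence ratio at least three times the standard deviation of buffer wells, a nonspecific response in parental cells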
HEK293 Ca counter – calcium response in parental HEK293 cells, primary screen, counter-screen for MrgX1 allosteric activator project, cell-based, Fluo-4 calcium flux, duplicate; fluorescence ratio F(max-min)/F0 at 10 µM; shares compounds with MrgX1 antagonist; AID 624114, 2012; 4,000 tested, 0.4% active; Fluo-4 fluorescence ratio; stronger effect = higher value;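 active = calcium fluorescence ratio, averaged over duplicates, at least 3 SD of the buffer-well ratio, meaning a nonspecific response in receptor-free cells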;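 also: untransfected parental HEK293 lacking MrgX1 used as counterscreen for MrgX1 allosteric activators; fluorescence change taken during the second addition on a kinetic imager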
HEK293 Ca cntr2 – calcium response in parental HEK293 cells, primary screen, counter-screen for MrgX1 agonist project, cell-based, Fluo-4 calcium flux, duplicate, agonist mode | 4,000 tested, 8.7% active | fluorescence ratio F(max-min)/F0 at 10 µM | AID 624115, 2012 | Fluo-4 calcium fluorescence (FDSS); stronger effect = higher value | shares compounds with MrgX1 antagonist;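 active = calcium fluorescence ratio at least three times the spread of buffer wells, meaning a non-specific response in parental cells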
Active calls of the source: *; i = inactive; x = no result given. Shown are actives, neighbours in structure and some others; about 4.5% of the full set was active somewhere.

SMILES	MrgX1 antagonist	RGS4 pot	MrgX1 PAM	RGS4 block	PHOSPHO1 inh	MrgX1 agonist	MrgX1 allo conf	HEK293 Ca flux	HEK293 Ca counter	HEK293 Ca cntr2
Cc1ccc(-n2c(C)cc(C(=O)CSc3nncs3)c2C)cc1	i	i	7.04*	i	89.4*	i	2.1%*	i	i	i
OCCn1c(-c2ccc(F)cc2)csc1=Nc1ccccc1	i	i	13.4*	i	-0.3	i	i	i	i	i
Cc1cc(C)c2c(=O)n(CC(=O)Nc3ccc(Br)c(C)c3)sc2n1	i	i	7.05*	i	-138.5	i	i	i	i	i
Cc1cc(C)nc(-n2nc(C)c(Sc3ccc(F)cc3)c2N)n1	i	i	11.1*	i	7.4	i	i	i	i	i
Cc1ccc(CN2CCSc3ccc(C(=O)NC4CCCC4)cc32)cc1	i	i	9.37*	i	29.8	i	i	i	i	i
Nn1c(SCC(=O)Nc2cccc(S(N)(=O)=O)c2)nnc1C1CC1	i	i	7.84*	i	27.7	i	i	i	i	i
CC12COC3(C(=O)Nc4ccc(F)cc4)CC1CCC32C (stereo not drawn)	i	i	10.7*	i	-2.0	i	i	i	i	i
O=C(COC(=O)c1cnccn1)c1cccc([N+](=O)[O-])c1	i	i	i	i	15.9	i	x	x	x	x
COC(=O)C(CC(=O)c1cccc(OC)c1)c1ccc(F)cc1 (stereo not drawn)	i	i	i	i	-19.6	i	x	x	x	x
COC(=O)c1sc2nc(N3CCCCC3)c3c(c2c1N)CCCC3	i	i	6.87*	i	20.4	i	i	i	i	i
CCOC(=O)N1CCc2c(sc3c2c(=O)n(Cc2ccccc2)c(=O)n3CC(=O)NCC2CCCO2)C1 (stereo not drawn)	i	i	i	i	27.9	i	x	x	x	x
CCN1/C(=C/c2ccc3cc(C)ccc3[n+]2CC)Sc2ccccc21	i	i	i	i	-36.0	i	x	x	x	x
CC(=O)c1c(C)[nH]c(C(=O)/C(C#N)=C/c2cccc(C)c2)c1C	i	i	i	i	22.4	i	x	x	x	x
NC(=O)C1CCN(C(=O)COCc2cc(-c3ccc4c(c3)OCO4)on2)CC1	i	i	17*	i	6.7	i	i	i	i	i
CC1CCCC(NS(=O)(=O)c2cc3c(cc2Cl)NC(=O)CO3)C1C (stereo not drawn)	i	i	21.4*	i	22.8	i	i	i	i	i
O=C(c1cc2c(=O)n3ccccc3nc2s1)N1CCc2ccccc2C1	i	i	i	i	10.8	i	x	x	x	x
CC(=O)c1sc(NS(=O)(=O)c2ccc(C)cc2)nc1-c1ccccc1	i	i	16.4*	i	31.0	i	i	i	i	i
CCC(NC(=S)NC1CCCCC1)c1ccccc1 (stereo not drawn)	i	i	i	i	37.7	i	x	x	x	x
Cc1ccc(NC(=O)c2nc[nH]c2C(=O)N2CCC(C)CC2)cc1	i	i	9.07*	i	43.6	i	i	i	i	i
Cc1sc2ncnc(SCC(=O)c3ccc4c(c3)OCCO4)c2c1-c1ccccc1	i	i	i	i	-14.4	i	x	x	x	x
CCc1c(C)sc(NC(=O)Cc2ccccc2C)c1C(=O)N1CCOCC1	i	i	i	i	-4.3	i	x	x	x	x
CC(NC(=O)Nc1ccccc1O)(C(F)(F)F)C(F)(F)F	i	i	9.8*	i	0.1	i	i	i	i	i
OCCn1c(-c2ccc3c(c2)OCO3)csc1=Nc1ccccc1	i	i	11.6*	i	30.2	i	i	i	i	i
CN(C(=O)Cn1cccc1C1=NC(c2ccccc2)CO1)c1ccccc1 (stereo not drawn)	i	i	i	i	-32.7	i	x	x	x	x
Cc1ccc(C23CC4CC(CC(C(=O)NN)(C4)C2)C3)cc1	i	i	i	i	2.8	i	x	x	x	x
SMILES	MrgX1 antagonist	RGS4 pot	MrgX1 PAM	RGS4 block	PHOSPHO1 inh	MrgX1 agonist	MrgX1 allo conf	HEK293 Ca flux	HEK293 Ca counter	HEK293 Ca cntr2
Cc1ccc(NC(=O)CSc2ccc(Br)cc2)cc1S(=O)(=O)N1CCOCC1	i	i	i	i	x	i	x	x	x	x
COc1ccccc1N1CCN(C(=O)c2cc3cc(C)ccc3[nH]2)CC1	i	i	11*	i	23.5	i	i	i	i	i
Cc1cccc(S(=O)(=O)Nc2cccc3c2C(=O)c2ccccc2-3)c1	i	i	14.9*	i	45.2	i	i	i	i	46.8*
CCCc1cc(C(=O)N2CCCC(C(=O)c3cc(C)c(OC)c(C)c3)C2)n(C)n1 (stereo not drawn)	i	i	i	i	24.0	i	x	x	x	x
CC(=O)Nc1ccc(-n2c(=O)c3ccccc3c3ccccc3c2=O)cc1	i	i	i	i	40.4	i	x	x	x	x
Nc1nc(Cl)cc(Sc2ccc(F)cc2)n1	i	i	6.73*	i	1.8	i	i	i	i	i
CCOC(=O)N1CCN(Cc2ccc(O)c3ncccc23)CC1	i	i	i	i	-99.0	i	x	x	x	x
COc1ccc2oc(C(=O)N(C)Cc3ccc(OC(F)F)cc3)c(C)c2c1	i	i	i	i	46.6	i	x	x	x	x
